697 NFkB inh: lowers PMA/ionomycin-induced NF-kB signal in 697 B cells | inhibition, % at 4 µM | 697 B-cell NF-kB luciferase reporter, 16 h | hit rate 0.33% among 330,000; in the data active means inhibition above about 35%
Mdm2 MdmX PPI: human Mdm2/MdmX binding inhibition; inhibition, % at 8 µM; AID 485346; hit rate 3% among 330,000; O15151+Q00987; SaOS-2 split-luciferase Mdm2/MdmX complementation, luminescence;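 active means inhibition of at least 50% at 8 µM in the primary screen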
IMP-1 inh-1: inhibitors of Pseudomonas aeruginosa IMP-1 metallo-beta-lactamase | purified IMP-1, nitrocefin hydrolysis, epi-absorbance fluorescence | hit rate 0.45% among 290,000 | AID 1556 | inhibition, % at 5.6 µM;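 active means inhibition above the mean plus 3 SD of all compounds in the same screening run, cut at about 4.5% in these data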
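Material – recombinant IMP-1 enzyme, purified · Amount – IMP-1 0.2 nM before substrate addition · Medium – HEPES buffer pH 7.1 with ZnSO4 and Brij 35 · Timing – 25 °C, 15 min preincubation, 25 min reaction · Measured by – plate fluorescence quenching by hydrolysis product, ex 480/em 530 nm · Read-out – percent enzyme inhibition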
Jurkat NFkB inh: lowers PMA/ionomycin-induced NF-kB signal in Jurkat cells; hit rate 0.53% among 330,000; PMA/ionomycin-induced NF-kB luciferase reporter, luminescence; inhibition, % at 4 µM; in the data active means inhibition above about 50%
VIM-2 inh: inhibitors of Pseudomonas aeruginosa VIM-2 metallo-beta-lactamase | purified VIM-2, nitrocefin hydrolysis, epi-absorbance fluorescence | inhibition, % at 5.6 µM | hit rate 0.89% among 290,000;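 active means inhibition above the mean of all tested compounds plus 3 SD, cutoff set per screening run, cut at about 7.5% in these data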;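 further: red hydrolysis product quenches plate fluorescence so inhibitors raise well fluorescence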
aSyn UTR inh: MLPCN primary screen, SNCA 5' untranslated region. hit rate 0.82% among 300,000. inhibition, % (tested at 7.5 µM). alpha-synuclein 5'UTR reporter, inhibitor activity; in the data active means inhibition above about 60%;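 further: H4 neuroglioblastoma cells stably carrying SNCA 5'UTR luciferase fusion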
IMP-1 inh-2: IMP-1 inhibition, counter-screen for VIM-2 inhibitors; shares compounds with VIM-2 inh; purified IMP-1, nitrocefin hydrolysis, epi-absorbance fluorescence; inhibition, % at 5.6 µM; 1,300 tested, under 10 active; AID 1856; call rule not given here
VIM-2 FRET ctr: VIM-2 FRET inhibition, artifact counter-screen; shares compounds with VIM-2 inh; purified VIM-2, CCF2 FRET substrate hydrolysis; inhibition, % at 5.6 µM; hit rate 23% among 1,300; AID 1857;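 active means inhibition above the mean of all tested compounds plus 3 SD, cut at about 19% in these data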
TEM-1 counter-1: blocks E. coli TEM-1 beta-lactamase in VIM-2 selectivity screen; hit rate 3% among 1,300; inhibition, % at 5.6 µM; AID 1866; shares compounds with VIM-2 inh; Purified TEM-1, nitrocefin hydrolysis, epi-absorbance fluorescence;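 active means inhibition above that campaign's mean inhibition plus 3 SD, cut at about 0.46% in these data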
Target sequence (P62593 whole entry, looked up): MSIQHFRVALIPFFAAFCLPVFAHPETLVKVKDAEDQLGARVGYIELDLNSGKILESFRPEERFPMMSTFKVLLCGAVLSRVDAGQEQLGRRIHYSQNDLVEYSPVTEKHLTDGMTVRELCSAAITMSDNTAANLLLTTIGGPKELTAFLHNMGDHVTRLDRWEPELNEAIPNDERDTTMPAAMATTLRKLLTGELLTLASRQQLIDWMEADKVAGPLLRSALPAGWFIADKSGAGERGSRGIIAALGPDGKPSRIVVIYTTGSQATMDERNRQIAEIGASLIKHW
VIM-2 inh conf: confirmation of P. aeruginosa VIM-2 metallo-beta-lactamase inhibitors. shares compounds with VIM-2 inh. purified VIM-2, nitrocefin hydrolysis, epi-absorbance. inhibition, % at 5.6 µM. hit rate 96% among 1,300. AID 2187;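 active means inhibition of the VIM-2 beta-lactamase enzyme above about 11% from the earlier first-round screen, limit read from the data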
VIM-2 inh confirm: VIM-2 inhibition, confirmation assay; hit rate 73% among 200; shares compounds with IMP-1 inh-1; AID 1860; purified VIM-2 enzyme, nitrocefin absorbance; inhibition, % at 5.6 µM; in the data active means inhibition above about 8%
TEM-1 counter-2: blocks E. coli TEM-1 beta-lactamase, VIM-2 IMP-1 counter-screen; hit rate 50% among 200; inhibition, % at 5.6 µM; nitrocefin absorbance inhibition; shares compounds with IMP-1 inh-1; AID 2184; in the data active means inhibition above about 0.66%
IMP-1 confirm: confirmation of P. aeruginosa IMP-1 metallo-beta-lactamase inhibitors; inhibition, % at 5.6 µM; shares compounds with IMP-1 inh-1; purified IMP-1 enzyme, absorbance substrate hydrolysis; hit rate 60% among 200; in the data active means inhibition above about 4.9%
Mdm2-MdmX conf: confirmation of human Mdm2/MdmX interaction inhibitors; shares compounds with Mdm2 MdmX PPI; Mdm2-MdmX binding, luminescent assay; inhibition, % at 8 µM; hit rate 55% among 10,000; in the data active means inhibition above about 40%
FLuc counter: counter-screen for Mdm2/MdmX inhibitors: full-length luciferase | shares compounds with Mdm2 MdmX PPI | SaOS-2 full-length luciferase counterscreen, luminescence | inhibition, % at 8 µM | hit rate 77% among 6,200 | AID 504607;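 active means mean inhibition at 8 µM reaching about 37%, which flags the compound as non-specific, limit read from the data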;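 further: p53-null SaOS-2 cells with luciferase driven by a doxycycline-inducible promoter; compound on cells about two nights before reading with doxycycline added after day one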
Numbers stand for hits; i = inactive; nt = no result given. This is a sample that favours compounds with a hit; in the whole collection about 4.7% have one here.

SMILES	697 NFkB inh	Mdm2 MdmX PPI	IMP-1 inh-1	Jurkat NFkB inh	VIM-2 inh	aSyn UTR inh	VIM-2 inh confirm	TEM-1 counter-2	IMP-1 confirm	others
CN(Cc1cc([N+](=O)[O-])ccc1Cl)C(=O)C[n+]1ccccc1	i	i	i	i	i	i	nt	nt	nt
CN1CCS/C1=C/C=C1\SC(=S)N(CC(=O)O)C1=O	i	i	6.8	i	9.6	i	i	i	i
COc1ccc(OC)c(C(=O)c2ccc(C(=O)Nc3ccc4ccccc4c3)cc2)c1	i	i	i	i	i	i	nt	nt	nt
CCN(CC)C(=O)C1c2ccccc2Oc2ccccc21	i	i	17	i	18	i	i	1.6	i
CCNc1ccc(Br)cc(C(=O)/C=C/c2c(Cl)cccc2Cl)c1=O	i	i	6.0	i	8.3	i	i	i	i
O=C(O)c1ccccc1-c1ccc(/C=C/c2cc(C(F)(F)F)[nH]c(=O)n2)o1	i	i	5.5	i	8.2	i	15	37	11
NC(=S)NN=C1c2cc(OCCN3CCOCC3)ccc2-c2ccc(OCCN3CCOCC3)cc21	i	60	i	i	59	i	nt	nt	nt	IMP-1 inh-2=i;VIM-2 FRET ctr=i;TEM-1 counter-1=i;VIM-2 inh conf=71;Mdm2-MdmX conf=i
COc1ccc(C)cc1NC(=O)Nc1ccc(Br)cn1	i	i	i	i	i	i	nt	nt	nt
O=C(NCc1ccc(F)cc1)c1cc2ccccc2o1	i	i	i	i	i	i	nt	nt	nt
Oc1ccc(Cn2ccnc2)c2cccnc12	i	i	26.1	i	10.3	i	20.7	i	43.8
Nc1ccc(-c2c3ccc(=O)cc-3oc3cc(O)ccc23)cc1C(=O)O	i	i	51.2	i	70.3	i	58.7	61.7	41.7
C/C(=N\O)c1ccc2c3c([nH]c2c1)CCCC3	i	i	8.6	i	22.7	i	37.2	i	4.8
CCNc1c2c3c(cccc3n(C)c1=O)C(=O)c1ccccc1-2	i	i	22.9	i	22.4	i	60.0	69.1	41.0
O=C(c1ccncc1)N1N=C(c2ccc(Br)cc2)CC1c1ccccc1O (stereo unspecified)	i	i	i	i	i	i	nt	nt	nt
O=C(CCCN1C(=O)/C(=C/c2cccs2)SC1=S)NNC(=O)c1ccccc1O	i	i	i	i	i	i	nt	nt	nt
CC(C)(C)N(Cc1ccccc1)C(=O)COC(=O)CCN1C(=O)C2CC=CCC2C1=O (stereo unspecified)	i	i	nt	i	nt	nt	nt	nt	nt
Cc1cc(C)n2nc(SCC(=O)N3CCC(C)CC3)nc2n1	i	i	nt	i	nt	nt	nt	nt	nt
CCN1CCc2c(sc(NC(=O)c3ccc(S(=O)(=O)N4CCOCC4)cc3)c2C(=O)OC)C1	i	63.9	i	i	63.7	i	nt	nt	nt	IMP-1 inh-2=i;VIM-2 FRET ctr=i;TEM-1 counter-1=i;VIM-2 inh conf=77.1;Mdm2-MdmX conf=i
CC1(C)C2CC=C(/C=N/NC(=O)c3ccccc3Br)C1C2 (stereo unspecified)	i	i	i	i	i	i	nt	nt	nt

Source: PubChem BioAssay
